From ChEMBL document CHEMBL4706494, “Design, synthesis characterization and biological evaluation of novel multi-isoform ALDH inhibitors as potential anticancer agents” (Eur J Med Chem, 2020)
The source made the active and inactive calls. No cut-off for these calls is given here.

Experiments:
[1] = biological target: T1, Aldehyde dehydrogenase, dimeric NADP-preferring (Homo sapiens, UniProt P30838); assay: Inhibition of ALDH3A1 (unknown origin) assessed as NADH formation using 4-nitrobenzaldehyde as substrate
T1 sequence (P30838 whole entry): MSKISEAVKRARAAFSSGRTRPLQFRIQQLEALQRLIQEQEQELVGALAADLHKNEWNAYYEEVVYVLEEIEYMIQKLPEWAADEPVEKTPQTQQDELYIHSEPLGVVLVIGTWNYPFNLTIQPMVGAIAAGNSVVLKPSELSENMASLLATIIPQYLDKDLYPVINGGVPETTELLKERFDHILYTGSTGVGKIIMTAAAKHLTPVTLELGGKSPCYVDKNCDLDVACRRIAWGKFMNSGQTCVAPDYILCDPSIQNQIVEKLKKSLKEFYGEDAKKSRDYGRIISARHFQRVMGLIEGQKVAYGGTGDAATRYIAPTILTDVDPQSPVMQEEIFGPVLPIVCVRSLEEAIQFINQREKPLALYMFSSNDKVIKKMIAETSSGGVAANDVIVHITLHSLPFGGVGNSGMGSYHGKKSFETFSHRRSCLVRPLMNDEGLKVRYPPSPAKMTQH
Summary of the method: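 Protein at 0.2 µg/mL exposed 15 min to graded inhibitor concentrations. 1 mM 4-nitrobenzaldehyde substrate with NAD+ then added, run as for the ALDH1A1 assay.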

[2] = biological target: T2, Aldehyde dehydrogenase, mitochondrial (Homo sapiens, UniProt P05091); assay: Inhibition of ALDH2 (unknown origin) assessed as NADH formation using acetaldehyde as substrate
T2 sequence (P05091 whole entry): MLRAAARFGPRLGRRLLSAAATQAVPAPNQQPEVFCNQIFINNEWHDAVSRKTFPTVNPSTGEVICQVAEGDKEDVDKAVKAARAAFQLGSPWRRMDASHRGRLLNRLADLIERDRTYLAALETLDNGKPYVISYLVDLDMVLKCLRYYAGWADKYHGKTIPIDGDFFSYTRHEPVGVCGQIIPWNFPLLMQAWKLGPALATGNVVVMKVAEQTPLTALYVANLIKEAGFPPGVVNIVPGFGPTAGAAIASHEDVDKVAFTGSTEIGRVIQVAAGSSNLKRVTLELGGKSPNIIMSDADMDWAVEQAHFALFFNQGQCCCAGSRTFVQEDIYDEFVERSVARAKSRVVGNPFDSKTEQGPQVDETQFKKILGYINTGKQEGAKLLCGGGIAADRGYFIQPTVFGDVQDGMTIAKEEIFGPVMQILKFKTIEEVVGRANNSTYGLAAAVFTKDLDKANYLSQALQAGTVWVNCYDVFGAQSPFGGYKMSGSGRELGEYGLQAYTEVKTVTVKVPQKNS
Summary of the method: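 Enzyme at 0.5 µg/mL preincubated 15 min with varied inhibitor concentrations. Reaction started with 2 mM acetaldehyde plus NAD+ in buffer, as for the ALDH1A1 assay.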

[3] = biological target: T3, Aldehyde dehydrogenase 1A1 (Homo sapiens, UniProt P00352); assay: Inhibition of ALDH1A1 (unknown origin) assessed as NADH formation using propionaldehyde as substrate
T3 sequence (P00352 whole entry): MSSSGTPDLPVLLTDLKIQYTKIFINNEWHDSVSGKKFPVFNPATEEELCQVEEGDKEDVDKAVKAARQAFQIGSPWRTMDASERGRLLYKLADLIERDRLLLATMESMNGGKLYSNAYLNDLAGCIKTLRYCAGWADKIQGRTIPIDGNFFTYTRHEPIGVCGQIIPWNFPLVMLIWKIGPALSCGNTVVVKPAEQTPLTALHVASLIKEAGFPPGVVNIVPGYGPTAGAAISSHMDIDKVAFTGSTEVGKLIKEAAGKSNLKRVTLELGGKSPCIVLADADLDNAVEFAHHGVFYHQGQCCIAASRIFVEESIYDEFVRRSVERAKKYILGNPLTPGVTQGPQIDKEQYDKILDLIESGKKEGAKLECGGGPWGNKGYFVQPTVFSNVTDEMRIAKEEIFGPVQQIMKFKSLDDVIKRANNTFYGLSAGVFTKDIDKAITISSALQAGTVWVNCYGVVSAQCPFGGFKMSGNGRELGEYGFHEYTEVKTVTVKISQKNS

NCI-H929 = assay: Antiproliferative activity against human NCIH929 cells measured after 72 hrs by MTS assay; format: functional, cell-based; conditions: NCI-H929, 72 h
Summary of the method: (§1)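 Cells seeded at 5,000 per well, left overnight at 37°C in 5% CO2, then exposed to a range of compound concentrations for 72 h. IC50 was fitted from dose-response curves, 3 independent experiments, reported as mean + SD.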

[4] = Toxicity in Swiss-Webster mouse assessed as body weight loss at 5 mg/kg/day, ip for 14 days; format: organism-based; conditions: in vivo, 336 h, time 14 day
Summary of the method: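 Swiss-Webster mice received 5 mg/kg/day i.p. once daily for 14 days. Body weight, behaviour and physical distress were monitored, with % weight change compared against DMSO vehicle controls.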

U-266 = assay: Antiproliferative activity against human U266 cells measured after 72 hrs by MTS assay; format: functional, cell-based; conditions: U-266, 72 h; summary of the method: as §1
[5] = Cytotoxicity against human FF2441 cells measured after 72 hrs by MTS assay; format: cell-based; conditions: FF2441, 72 h; summary of the method: as §1
[6] = Antiproliferative activity against human MM.1R cells measured after 72 hrs by MTS assay; format: functional, cell-based; summary of the method: as §1
[7] = Antiproliferative activity against human 1205Lu cells measured after 72 hrs by MTS assay; format: functional, cell-based; summary of the method: as §1
MM1.S = assay: Antiproliferative activity against human MM.1S cells measured after 72 hrs by MTS assay; format: functional, cell-based; summary of the method: as §1
HCT-116 [8] = assay: Antiproliferative activity against human HCT116 cells measured after 72 hrs by MTS assay; format: functional, cell-based; conditions: HCT-116, 72 h; summary of the method: as §1
UACC-903 = assay: Antiproliferative activity against human UACC 903 cells measured after 72 hrs by MTS assay; format: functional, cell-based; conditions: UACC-903, 72 h; summary of the method: as §1
RPMI-8226 = assay: Antiproliferative activity against human RPMI8226 cells measured after 72 hrs by MTS assay; format: functional, cell-based; conditions: RPMI-8226, 72 h; summary of the method: as §1
HT-29 = assay: Antiproliferative activity against human HT-29 cells measured after 72 hrs by MTS assay; format: functional, cell-based; conditions: HT-29, 72 h; summary of the method: as §1
HCT-116 [9] = assay: Induction of ROS production in human HCT-116 cells at 5 uM incubated for 24 hrs by DCFDA staining based fluorescence microscopic analysis; format: functional, cell-based
HCT-116 [10] = assay: Induction of lipid peroxidation in human HCT-116 cells at 5 uM incubated for 24 hrs in presence of NAC by TBARS assay; format: functional, cell-based
Summary of the method: (§2)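 HCT116 cells treated 24 h with 5 µM compound, with or without 10 mM NAC. Pellets were sonicated on ice in PBS and lipids hydrolysed with acetic acid/NaOH. Free MDA was reacted with TBA and read at 530 nm, compared with DMSO control.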

HCT-116 [11] = assay: Induction of apoptosis in human HCT-116 cells at 5 uM incubated for 24 hrs in presence of NAC by annexinV- and […] staining based flow cytometry; format: functional, cell-based
Summary of the method: (§3)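 HCT116 cells treated 24 h with 5 µM compound, with or without 10 mM NAC. Cells were detached, PBS-washed, stained with Annexin-V-PE and 7-AAD, and analysed by flow cytometry. Annexin-V/7-AAD double-positive cells were scored as late apoptotic, relative to DMSO control.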

HCT-116 [12] = assay: Induction of cell cycle arrest in human HCT-116 cells assessed as accumulation of cells at G2/M phase at 5 uM incubated for 24 hrs by PI staining based flow cytometry; format: functional
Summary of the method: (§4)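 HCT116 cells given 5 µM compound for 24 h, with or without 10 mM NAC. Cells were detached, PBS-washed, fixed in 70% ethanol and stained with propidium iodide. DNA content read by flow cytometry for cell-cycle distribution.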

HCT-116 [13] = assay: Induction of apoptosis in human HCT-116 cells at 5 uM incubated for 24 hrs by annexinV- and […] staining based flow cytometry; format: functional, cell-based; summary of the method: as §3
HCT-116 [14] = assay: Induction of ROS production in human HCT-116 cells at 5 uM incubated for 24 hrs in presence of NAC by DCFDA staining based fluorescence microscopic analysis; format: functional, cell-based
HCT-116 [15] = assay: Induction of cell cycle arrest in human HCT-116 cells assessed as accumulation of cells at G2/M phase at 5 uM incubated for 24 hrs in presence of NAC by PI staining based flow cytometry; format: functional; summary of the method: as §4
HCT-116 [16] = assay: Induction of lipid peroxidation in human HCT-116 cells at 5 uM incubated for 24 hrs by TBARS assay; format: functional, cell-based; summary of the method: as §2

| IC50 [2] [nM] | IC50 [3] [nM] | Structure (SMILES) | IC50 [1] [nM] | also measured |
| --- | --- | --- | --- | --- |
|  |  | N=C(N)SCc1ccc(CN2C(=O)C(=O)c3cccc(C(F)(F)F)c32)cc1 | 246 |  |
|  |  | N=C(N)SCc1ccc(CN2C(=O)C(=O)c3cc(Cl)ccc32)cc1 | 3070 |  |
|  |  | N=C(N)SCc1ccc(CN2C(=O)C(=O)c3cccc(Br)c32)cc1 | 6320 |  |
| > 10000 | 598 | N=C(N)SCc1ccc(CN2C(=O)C(=O)c3cccc(F)c32)cc1 | 241 |  |
|  |  | N=C(N)[Se]Cc1ccc(CN2C(=O)C(=O)c3cccc(Br)c32)cc1 | > 10000 |  |
|  |  | N=C(N)SCc1ccc(CN2C(=O)C(=O)c3cc(F)ccc32)cc1 | 2860 |  |
| 1640 | 279 | Br.N=C(N)SCc1ccc(CN2C(=O)C(=O)c3cc(Cl)cc(Cl)c32)cc1 | 219 | IC50 (NCI-H929): 700 nM; Activity [4]: 10%; IC50 (U-266): 2700 nM; IC50 [5]: 5400 nM; IC50 [6]: 1600 nM; IC50 [7]: 2400 nM; IC50 (MM1.S): 1600 nM; IC50 (HCT-116 [8]): 3200 nM; IC50 (UACC-903): 3000 nM; IC50 (RPMI-8226): 1300 nM; IC50 (HT-29): 2600 nM |
|  |  | N=C(N)[Se]Cc1ccc(CN2C(=O)C(=O)c3cc(F)ccc32)cc1 | 2360 |  |
|  |  | N=C(N)[Se]Cc1ccc(CN2C(=O)C(=O)c3cc(C(F)(F)F)ccc32)cc1 | 1520 |  |
|  |  | N=C(N)SCc1ccc(CN2C(=O)C(=O)c3cc(F)cc(Br)c32)cc1 | 219 |  |
|  |  | N=C(N)[Se]Cc1ccc(CN2C(=O)C(=O)c3cccc(F)c32)cc1 | 246 |  |
| > 10000 | 177 | N=C(N)SCc1ccc(CN2C(=O)C(=O)c3cccc(Cl)c32)cc1 | 3590 |  |
|  |  | N=C(N)SCc1ccc(CN2C(=O)C(=O)c3ccccc32)cc1 | 4200 |  |
| > 10000 | 8520 | N=C(N)SCc1ccc(CN2C(=O)C(=O)c3cc(Br)ccc32)cc1 | 4880 |  |
|  |  | N=C(N)[Se]Cc1ccc(CN2C(=O)C(=O)c3cc(Cl)ccc32)cc1 | 2770 |  |
|  |  | N=C(N)[Se]Cc1ccc(CN2C(=O)C(=O)c3cc(Br)ccc32)cc1 | 344 |  |
|  |  | N=C(N)[Se]Cc1ccc(CN2C(=O)C(=O)c3cc(Cl)cc(Cl)c32)cc1 | 327 |  |
|  |  | O=C1C(=O)N(Cc2ccccc2)c2ccccc21 |  | IC50 [5]: > 100000 nM; IC50 [7]: > 100000 nM; IC50 (UACC-903): > 100000 nM |
| 2140 | 334 | Br.N=C(N)SCc1ccc(CN2C(=O)C(=O)c3cc(C(F)(F)F)ccc32)cc1 | 360 | IC50 (NCI-H929): 1500 nM; Activity [4]: 2%; Activity (HCT-116 [9]): Active; Activity (HCT-116 [10]): inactive; IC50 (U-266): 2600 nM; Activity (HCT-116 [11]): inactive; Activity (HCT-116 [12]): Active; IC50 [5]: 20700 nM; IC50 [6]: 1700 nM; Activity (HCT-116 [13]): Active; IC50 [7]: 5700 nM; IC50 (MM1.S): 2200 nM; IC50 (HCT-116 [8]): 5700 nM; Activity (HCT-116 [14]): inactive; IC50 (UACC-903): 5700 nM; Activity (HCT-116 [15]): inactive; IC50 (RPMI-8226): 1600 nM; IC50 (HT-29): 4900 nM; Activity (HCT-116 [16]): Active |
|  |  | N=C(N)[Se]Cc1ccc(CN2C(=O)C(=O)c3ccccc32)cc1 | 4010 |  |

| Structure (SMILES) | IC50 [2] [nM] | IC50 [3] [nM] | IC50 [1] [nM] | also measured |
| --- | --- | --- | --- | --- |
| N=C(N)[Se]Cc1ccc(CN2C(=O)C(=O)c3cccc(Cl)c32)cc1 | > 10000 | > 10000 | > 10000 |  |
| N=C(N)[Se]Cc1ccc(CN2C(=O)C(=O)c3cc(F)cc(Br)c32)cc1 | 1920 | 420 | 368 |  |
| N=C(N)[Se]Cc1ccc(CN2C(=O)C(=O)c3cccc(C(F)(F)F)c32)cc1 | 3490 | 657 | 251 |  |
| N=C(N)[Se]Cc1ccc(CN2C(=O)C(=O)c3cc(Br)cc(Br)c32)cc1 | 2010 | 397 | 333 |  |
